Key:
[1] = sublingual, male volunteers; ref De Groot et al., 1995; cited from earlier work
[2] = Plasma oxytocin pharmacokinetics, phase 1 single-dose study; format: in vivo, human
Safety and tolerability = format: in vivo, human; conditions: IM 10 IU (17 μg); N = 16
Outline: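 Healthy female volunteers in a single-centre, single-blind, fixed-sequence phase 1 study received a single IM dose of test compound, 10 IU, alongside inhaled dosing sessions. Adverse events and serious adverse events were recorded throughout the study. Spirometry, clinical laboratory tests, vital signs, ECG intervals, physical examination and cardiac telemetry were checked at set post-dose times. Follow-up visit 7–21 days after the last inhaled dose. Data were summarised descriptively.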

[3] = female, human, plasma, im, 10 IU

oxytocin [sublingual oxytocin]
absorption half-life [1]: long absorption half-life
bioavailability [1]: poor bioavailability
lag time [1]: long lag time

CC[C@H](C)[C@@H]1NC(=O)[C@H](Cc2ccc(O)cc2)NC(=O)[C@@H](N)CSSC[C@@H](C(=O)N2CCC[C@H]2C(=O)N[C@@H](CC(C)C)C(=O)NCC(N)=O)NC(=O)[C@H](CC(N)=O)NC(=O)[C@H](CCC(N)=O)NC1=O [IM oxytocin, oxytocin]
subjects in whom plasma oxytocin remained quantifiable up to 4 h ([2]; IM 10 IU, LLQ 2 pg/mL): 5/16
AUC(0–3 h), adjusted geometric mean ([2]; IM 10 IU, plasma, mixed-effect model, PK population): 0.12761 ng·h/mL
AUC(0-t) [2, 3]: 0.12 ng·h/mL
Cmax [2, 3]: 0.19 ng/mL
half-life [2, 3]: 38.4 min
level at 0.5 h [2, 3]: 0.0822 ng/mL
tmax [2, 3]: 10.2 min
tmax ([2]; following IM administration (10 IU), plasma): ~ 10 min
AE that led to discontinuation of study drug or withdrawal from the study, number of subjects (Safety and tolerability): 0
Deaths, number of AEs (Safety and tolerability): 0
Deaths, number of subjects (Safety and tolerability): 0
Headache (drug-related), number of AEs (Safety and tolerability): 1
Led to discontinuation of study drug or withdrawal from the study, number of AEs (Safety and tolerability): 0
Non-fatal SAEs, number of subjects (Safety and tolerability): 0

— PMC5552226 (EBioMedicine, 2017)
